Experimental data from ChEMBL document CHEMBL2150980 (Eur J Med Chem, 2012).

How the values were obtained:
[1] = biological target: T1, Alpha-1A adrenergic receptor (Cavia porcellus) (UniProt Q9WU25); assay: Inverse agonist activity at alpha1A adrenoceptor in guinea pig thoracic aorta assessed as inhibition of ca2+-induced IRT at 10 nM after 30 mins; format: functional, tissue-based
T1 sequence (whole entry): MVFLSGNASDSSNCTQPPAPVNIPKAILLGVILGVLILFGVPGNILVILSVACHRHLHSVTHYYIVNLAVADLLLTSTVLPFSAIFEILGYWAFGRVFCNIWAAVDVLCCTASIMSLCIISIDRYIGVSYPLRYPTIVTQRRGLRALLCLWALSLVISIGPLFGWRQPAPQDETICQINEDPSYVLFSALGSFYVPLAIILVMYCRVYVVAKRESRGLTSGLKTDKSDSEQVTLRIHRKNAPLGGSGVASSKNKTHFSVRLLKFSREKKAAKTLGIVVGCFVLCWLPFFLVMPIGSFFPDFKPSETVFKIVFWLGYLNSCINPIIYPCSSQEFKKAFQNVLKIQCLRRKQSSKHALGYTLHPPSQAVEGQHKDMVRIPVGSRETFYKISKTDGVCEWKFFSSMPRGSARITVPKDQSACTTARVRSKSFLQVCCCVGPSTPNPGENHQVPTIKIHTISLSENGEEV
Outline: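 Tissue in Krebs equilibrated 1 h at 1 g, then given a single (−)-noradrenaline dose. Washed 1 h in Ca2+-free Krebs with 0.1 mM EDTA, with agonist reapplied until no contraction (internal Ca2+ stores depleted). Antagonist 10 nM for 30 min, then Ca2+ 1.8 mM added. Result is % decrease versus IRT without any agent; mean ± SE, 4–7 experiments.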

[2] = biological target: T2, Adrenergic receptor alpha-2 (Rattus norvegicus, UniProt P22086+P19328+P22909); assay: Antagonist activity at alpha2 adrenoceptor in Sprague-Dawley rat prostatic vas deferens assessed as suppression of clonidine-mediated inhibition of twitch response after 30 mins; format: functional, tissue-based
T2 sequence (P22086 whole entry): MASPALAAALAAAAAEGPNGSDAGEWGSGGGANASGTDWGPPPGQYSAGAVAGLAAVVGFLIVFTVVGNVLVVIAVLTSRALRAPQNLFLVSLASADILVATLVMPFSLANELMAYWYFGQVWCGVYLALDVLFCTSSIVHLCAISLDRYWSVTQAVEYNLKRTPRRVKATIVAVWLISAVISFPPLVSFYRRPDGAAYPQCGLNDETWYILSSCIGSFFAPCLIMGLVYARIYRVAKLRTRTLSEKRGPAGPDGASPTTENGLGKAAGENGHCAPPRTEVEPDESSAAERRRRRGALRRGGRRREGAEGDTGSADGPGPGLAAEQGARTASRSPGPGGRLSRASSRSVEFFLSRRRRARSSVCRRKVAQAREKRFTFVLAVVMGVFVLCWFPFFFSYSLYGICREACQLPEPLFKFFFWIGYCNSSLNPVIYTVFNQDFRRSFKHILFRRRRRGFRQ
T2 sequence (P19328 whole entry): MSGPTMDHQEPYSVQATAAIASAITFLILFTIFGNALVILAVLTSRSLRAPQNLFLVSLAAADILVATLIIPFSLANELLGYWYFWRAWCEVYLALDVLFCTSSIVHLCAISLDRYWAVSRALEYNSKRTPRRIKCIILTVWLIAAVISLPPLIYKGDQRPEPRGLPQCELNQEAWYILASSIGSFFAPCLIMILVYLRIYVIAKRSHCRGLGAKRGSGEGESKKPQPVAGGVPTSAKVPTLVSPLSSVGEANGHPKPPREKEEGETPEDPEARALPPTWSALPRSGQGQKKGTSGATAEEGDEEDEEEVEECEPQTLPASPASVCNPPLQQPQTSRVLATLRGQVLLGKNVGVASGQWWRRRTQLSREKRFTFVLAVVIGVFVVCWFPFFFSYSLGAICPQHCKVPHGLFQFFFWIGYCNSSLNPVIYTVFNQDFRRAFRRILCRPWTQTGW
T2 sequence (P22909 whole entry): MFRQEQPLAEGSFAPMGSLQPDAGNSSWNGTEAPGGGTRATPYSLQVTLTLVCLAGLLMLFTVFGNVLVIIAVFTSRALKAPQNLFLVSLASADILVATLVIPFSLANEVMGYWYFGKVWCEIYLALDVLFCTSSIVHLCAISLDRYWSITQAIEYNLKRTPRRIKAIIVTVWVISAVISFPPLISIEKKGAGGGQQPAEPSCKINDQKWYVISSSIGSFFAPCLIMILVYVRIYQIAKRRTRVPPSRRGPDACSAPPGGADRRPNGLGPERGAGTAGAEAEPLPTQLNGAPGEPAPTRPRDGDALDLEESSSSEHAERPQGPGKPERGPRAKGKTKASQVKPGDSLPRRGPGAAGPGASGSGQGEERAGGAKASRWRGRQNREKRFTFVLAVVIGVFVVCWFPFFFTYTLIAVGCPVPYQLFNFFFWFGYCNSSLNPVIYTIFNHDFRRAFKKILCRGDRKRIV
Outline: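 Prostatic vas deferens segments (1.5–2 cm) in Krebs at 37 °C, field-stimulated at 0.1 Hz with 3 ms square pulses, 20–40 V. Equilibrated 1 h at 0.35 g resting tension.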

[3] = biological target: T3, Alpha-1B adrenergic receptor (Homo sapiens, UniProt P35368); assay: Displacement of [3H]prazosin from human cloned alpha1B adrenoceptor expressed in CHO cell membranes after 30 mins by liquid scintillation counter
T3 sequence (P35368 whole entry): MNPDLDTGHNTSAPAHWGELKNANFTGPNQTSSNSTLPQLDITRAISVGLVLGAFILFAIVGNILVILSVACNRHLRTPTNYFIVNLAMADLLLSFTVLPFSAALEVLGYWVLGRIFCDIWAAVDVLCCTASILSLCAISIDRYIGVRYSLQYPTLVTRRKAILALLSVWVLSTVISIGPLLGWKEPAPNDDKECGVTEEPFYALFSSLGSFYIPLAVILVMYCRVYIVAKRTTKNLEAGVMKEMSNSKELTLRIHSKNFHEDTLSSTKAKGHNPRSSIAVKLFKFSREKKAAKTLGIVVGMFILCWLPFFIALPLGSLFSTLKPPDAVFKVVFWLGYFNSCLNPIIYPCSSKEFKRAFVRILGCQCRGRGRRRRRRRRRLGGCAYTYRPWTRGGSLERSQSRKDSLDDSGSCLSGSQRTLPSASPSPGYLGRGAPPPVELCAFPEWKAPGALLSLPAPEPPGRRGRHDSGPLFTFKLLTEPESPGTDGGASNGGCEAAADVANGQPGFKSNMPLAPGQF

[4] = biological target: T4, 5-hydroxytryptamine receptor 1A (Rattus norvegicus, UniProt P19327); assay: Displacement of [3H]-8-OH-DPAT from 5-HT1A receptor in rat hippocampal membranes after 30 mins by liquid scintillation counting; format: cell membranes, Hippocampus, Membrane
T4 sequence (P19327 whole entry): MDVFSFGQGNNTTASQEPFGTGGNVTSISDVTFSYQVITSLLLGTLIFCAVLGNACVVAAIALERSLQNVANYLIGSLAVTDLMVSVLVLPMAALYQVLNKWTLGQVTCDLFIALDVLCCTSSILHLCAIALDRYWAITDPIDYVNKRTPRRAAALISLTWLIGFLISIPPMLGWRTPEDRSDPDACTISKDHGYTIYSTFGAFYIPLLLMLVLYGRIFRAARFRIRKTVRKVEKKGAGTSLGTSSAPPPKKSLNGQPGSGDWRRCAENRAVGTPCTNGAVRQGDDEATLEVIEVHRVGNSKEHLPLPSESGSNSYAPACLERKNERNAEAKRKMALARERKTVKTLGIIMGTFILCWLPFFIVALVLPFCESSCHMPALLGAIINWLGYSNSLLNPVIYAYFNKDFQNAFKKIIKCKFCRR
Outline: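 Crude rat hippocampal membranes in Tris-HCl 50 mM, pH 7.7, with pargyline and 4 mM CaCl2. […] Stopped by GF/B filtration, then scintillation counting. Ki from IC50 via Cheng–Prusoff; ≥3 experiments in triplicate.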

[5] = biological target: T5, Alpha-1A adrenergic receptor (Homo sapiens, UniProt P35348); assay: Displacement of [3H]prazosin from human cloned alpha1A adrenoceptor expressed in CHO cell membranes after 30 mins by liquid scintillation counter
T5 sequence (P35348 whole entry): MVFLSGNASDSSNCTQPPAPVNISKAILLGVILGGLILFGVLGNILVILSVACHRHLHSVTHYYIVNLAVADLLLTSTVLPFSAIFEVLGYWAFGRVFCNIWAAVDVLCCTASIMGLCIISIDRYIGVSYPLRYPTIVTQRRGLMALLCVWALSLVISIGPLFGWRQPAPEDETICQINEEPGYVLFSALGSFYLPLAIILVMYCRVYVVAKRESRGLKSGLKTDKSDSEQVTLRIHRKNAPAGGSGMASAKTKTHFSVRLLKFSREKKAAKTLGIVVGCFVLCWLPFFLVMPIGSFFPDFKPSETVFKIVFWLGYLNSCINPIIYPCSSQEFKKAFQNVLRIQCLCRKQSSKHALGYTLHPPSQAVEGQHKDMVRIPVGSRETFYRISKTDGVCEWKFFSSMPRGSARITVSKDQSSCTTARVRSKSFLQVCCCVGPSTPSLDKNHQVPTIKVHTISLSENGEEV
Outline: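 Membranes incubated 30 min at 25 °C with 0.5 nM [3H]-prazosin ± compound (0.3–1000 nM) in 50 mM buffer, pH 7.7, containing pargyline and 0.1% ascorbic acid. Unlabelled prazosin defined nonspecific binding. GF/B filtration, scintillation counting.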

[6] = biological target: T6, Alpha-1D adrenergic receptor (Homo sapiens, UniProt P25100); assay: Displacement of [3H]prazosin from human cloned alpha1D adrenoceptor expressed in CHO cell membranes after 30 mins by liquid scintillation counter
T6 sequence (P25100 whole entry): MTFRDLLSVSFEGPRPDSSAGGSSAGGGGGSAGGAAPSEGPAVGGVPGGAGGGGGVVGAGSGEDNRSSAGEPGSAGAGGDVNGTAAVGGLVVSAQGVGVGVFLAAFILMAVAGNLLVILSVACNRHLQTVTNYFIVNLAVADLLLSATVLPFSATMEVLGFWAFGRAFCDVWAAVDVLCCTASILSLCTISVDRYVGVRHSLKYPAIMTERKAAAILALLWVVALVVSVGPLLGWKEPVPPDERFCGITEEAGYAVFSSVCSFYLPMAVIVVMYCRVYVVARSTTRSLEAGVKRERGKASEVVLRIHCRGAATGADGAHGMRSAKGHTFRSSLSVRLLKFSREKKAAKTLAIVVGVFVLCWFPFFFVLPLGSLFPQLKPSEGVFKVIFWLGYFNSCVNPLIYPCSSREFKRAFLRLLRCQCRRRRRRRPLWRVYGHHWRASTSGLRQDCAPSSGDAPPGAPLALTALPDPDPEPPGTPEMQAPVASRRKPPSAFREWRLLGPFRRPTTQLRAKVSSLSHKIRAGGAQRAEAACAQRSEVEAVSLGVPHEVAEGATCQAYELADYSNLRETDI

inhibition [1] [%] | pA2 [2] | Ki [3] [nM] | Ki [4] [nM] | Ki [5] [nM] | Ki [6] [nM] | SMILES
84 | 6.92 | – | – | – | – | COc1cccc(OC)c1OCCNC[C@H]1COc2ccccc2O1.Cl
– | – | 79.4 | 12.9 | 16.6 | 16.6 | COc1cccc(OC)c1OCCNC[C@@H]1COc2cccc(OC)c2O1
– | – | 102 | 31.6 | 18.2 | 7.41 | COc1cccc(OC)c1OCCNC[C@@H]1COc2cccc(F)c2O1
– | – | 33.9 | 17.4 | 5.62 | 3.98 | COc1cccc(OC)c1OCCNC[C@@H]1COc2cccc(Cl)c2O1
– | – | 398 | 17.4 | 66.1 | 324 | COc1cccc(OC)c1OCCNC[C@@H]1COc2cccc(O)c2O1
– | – | 646 | 123 | 813 | 263 | COc1cccc(OC)c1OCCNC[C@@H]1COc2c(OC)cccc2O1
